Assay results taken from ChEMBL document CHEMBL1821569, “Synthesis of novel 1,2,5-trisubstituted benzimidazoles as potential antitumor agents” (2011).

What was measured:
Type in all cases: functional
HCT-116 = assay: Antitumor activity against human HCT116 cells after 48 hrs by SRB assay; details: HCT-116, 48 h
Outline: (§1)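 NCI 60-cell-line secondary screen. Cells were exposed continuously to drug for 48 h at five concentration levels (100, 10, 1.0, 0.1 and 0.01). Growth was estimated by sulforhodamine B protein staining. GI50 is the concentration giving a 50% reduction in net protein increase versus untreated control cells over the incubation. TGI (total growth inhibition) and LC50 (50% cell kill) were also derived.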

HL-60(TB) = assay: Antitumor activity against human HL-60(TB) cells after 48 hrs by SRB assay; details: HL-60, 48 h
Outline: (§2)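 NCI 60-cell-line secondary screen: continuous drug exposure for 48 h at five concentration levels (100, 10, 1.0, 0.1 and 0.01). Cell growth was estimated by sulforhodamine B (SRB) protein staining. GI50 is the concentration giving a 50% reduction in net protein increase relative to untreated control cells during the incubation. TGI and LC50 were derived from the same data.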

786-0 = assay: Antitumor activity against human 786-0 cells after 48 hrs by SRB assay; details: 786-0, 48 h; outline: as §1
HOP-62 = assay: Antitumor activity against human HOP62 cells after 48 hrs by SRB assay; details: HOP-62, 48 h; outline: as §1
RXF 393 = assay: Antitumor activity against human RXF393 cells after 48 hrs by SRB assay; details: RXF 393, 48 h; outline: as §1
SF-539 = assay: Antitumor activity against human SF539 cells after 48 hrs by SRB assay; details: SF-539, 48 h; outline: as §1
OVCAR-5 = assay: Antitumor activity against human OVCAR5 cells after 48 hrs by SRB assay; details: OVCAR-5, 48 h; outline: as §1
OVCAR-3 = assay: Antitumor activity against human OVCAR3 cells after 48 hrs by SRB assay; details: OVCAR-3, 48 h; outline: as §1
OVCAR-4 = assay: Antitumor activity against human OVCAR4 cells after 48 hrs by SRB assay; details: OVCAR-4, 48 h; outline: as §1
OVCAR-8 = assay: Antitumor activity against human OVCAR8 cells after 48 hrs by SRB assay; details: OVCAR-8, 48 h; outline: as §1
A549 = assay: Antitumor activity against human A549 cells after 48 hrs by SRB assay; details: A549, 48 h; outline: as §1
MOLT-4 = assay: Antitumor activity against human MOLT4 cells after 48 hrs by SRB assay; details: MOLT-4, 48 h; outline: as §1
MCF7 = assay: Antitumor activity against human MCF7 cells after 48 hrs by SRB assay; details: MCF7, 48 h; outline: as §1
COLO 205 = assay: Antitumor activity against human COLO205 cells after 48 hrs by SRB assay; details: COLO 205, 48 h; outline: as §1
A498 = assay: Antitumor activity against human A498 cells after 48 hrs by SRB assay; details: A498, 48 h; outline: as §1
SNB-19 = assay: Antitumor activity against human SNB19 cells after 48 hrs by SRB assay; details: SNB-19, 48 h; outline: as §1
NCI/ADR-RES = assay: Antitumor activity against human NCI/ADR-RES cells after 48 hrs by SRB assay; outline: as §1
HCC 2998 = assay: Antitumor activity against human HCC2998 cells after 48 hrs by SRB assay; details: HCC 2998, 48 h, read-out: LC50 (the source's name); outline: as §2
SR = assay: Antitumor activity against human SR cells after 48 hrs by SRB assay
Outline: (§3)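 NCI 60-cell-line secondary screen. Continuous 48 h exposure at five concentration levels. Cell growth estimated by sulforhodamine B protein staining. GI50 taken as the concentration giving 50% reduction in net protein increase relative to untreated control cells over the incubation. TGI (total growth inhibition) and LC50 (50% cell kill) were also derived.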

CCRF-CEM = assay: Antitumor activity against human CCRF-CEM cells after 48 hrs by SRB assay; outline: as §1
[1] = Antitumor activity against human Hs 578T cells after 48 hrs by SRB assay; outline: as §1
NCI-H460 = assay: Antitumor activity against human NCI-H460 cells after 48 hrs by SRB assay; details: NCI-H460, 48 h; outline: as §1
SK-MEL-2 = assay: Antitumor activity against human SK-MEL-2 cells after 48 hrs by SRB assay; details: SK-MEL-2, 48 h; outline: as §1
NCI-H322M = assay: Antitumor activity against human NCI-H322M cells after 48 hrs by SRB assay; outline: as §1
HT-29 = assay: Antitumor activity against human HT-29 cells after 48 hrs by SRB assay; details: HT-29, 48 h; outline: as §1
PC-3 = assay: Antitumor activity against human PC3 cells after 48 hrs by SRB assay; details: PC-3, 48 h; outline: as §1
MDA-MB-435 = assay: Antitumor activity against human MDA-MB-435 cells after 48 hrs by SRB assay; details: MDA-MB-435, 48 h; outline: as §1
NCI-H23 = assay: Antitumor activity against human NCI-H23 cells after 48 hrs by SRB assay; details: NCI-H23, 48 h; outline: as §1
U-251 = assay: Antitumor activity against human U251 cells after 48 hrs by SRB assay; details: U-251, 48 h; outline: as §3
[2] = read-out: LC50 (the source's name)

## COC(=O)c1ccc2c(c1)nc(-c1cc3ccccc3[nH]c1=O)n2-c1cc(C(C)(C)C)[nH]n1
HCT-116
  GI50: 1.74 µM
  LC50: > 100 µM
  TGI: > 100 µM
HL-60(TB)
  GI50: 0.322 µM
  LC50: > 100 µM
786-0
  GI50: 5.81 µM
  TGI: > 100 µM
786-0; [2]
  CC50: > 100 µM
HOP-62
  GI50: 0.996 µM
  LC50 (concentration giving 50% cell kill): > 100 µM
  TGI: > 100 µM
RXF 393
  GI50: 2.16 µM
  TGI: 8.86 µM
RXF 393; [2]
  CC50: > 100 µM
SF-539
  GI50: 4.12 µM
  TGI: > 100 µM
SF-539; [2]
  CC50: > 100 µM
OVCAR-5
  TGI: > 100 µM
OVCAR-5; [2]
  CC50: > 100 µM
OVCAR-3
  GI50: 6.27 µM
  TGI: > 100 µM
OVCAR-3; [2]
  CC50: > 100 µM
OVCAR-4
  TGI: > 100 µM
OVCAR-4; [2]
  CC50: > 100 µM
OVCAR-8
  GI50: 1.79 µM
  TGI: > 100 µM
OVCAR-8; [2]
  CC50: > 100 µM
A549
  GI50: > 100 µM
  TGI: > 100 µM
A549; [2]
  CC50: > 100 µM
MOLT-4
  GI50: 0.445 µM
  LC50 (50% net cell kill): > 100 µM
  TGI: > 100 µM
MCF7
  GI50: > 100 µM
  TGI: > 100 µM
MCF7; [2]
  CC50: > 100 µM
COLO 205
  TGI: > 100 µM
COLO 205; [2]
  CC50: > 100 µM
A498
  GI50: 13.6 µM
  TGI: 76.9 µM
A498; [2]
  CC50: > 100 µM
SNB-19
  GI50: 7.59 µM
  TGI: > 100 µM
SNB-19; [2]
  CC50: > 100 µM
NCI/ADR-RES
  GI50: 5.29 µM
  TGI: > 100 µM
NCI/ADR-RES; [2]
  CC50: > 100 µM
HCC 2998
  CC50: > 100 µM
SR
  GI50: 10 µM
  TGI: > 100 µM
SR; [2]
  CC50: > 100 µM
CCRF-CEM
  GI50: 0.585 µM
  TGI: > 100 µM
CCRF-CEM; [2]
  CC50: > 100 µM
[1]
  GI50: 0.619 µM
  TGI: 34.1 µM
[1]; [2]
  CC50: > 100 µM
NCI-H460
  GI50: 0.63 µM
  TGI: > 100 µM
NCI-H460; [2]
  CC50: > 100 µM
SK-MEL-2
  GI50: 2.25 µM
  TGI: > 100 µM
SK-MEL-2; [2]
  CC50: > 100 µM
NCI-H322M
  GI50: 0.929 µM
  LC50 (50% cell kill): > 100 µM
  TGI: > 100 µM
HT-29
  GI50: 1.34 µM
  LC50 (50% cell kill): > 100 µM
  TGI: > 100 µM
PC-3
  GI50: 2.27 µM
  TGI: > 100 µM
PC-3; [2]
  CC50: > 100 µM
MDA-MB-435
  TGI: > 100 µM
MDA-MB-435; [2]
  CC50: > 100 µM
NCI-H23
  GI50: 2.78 µM
  LC50 (50% cell kill): > 100 µM
  TGI: > 100 µM
U-251
  GI50: 0.652 µM
  TGI: > 100 µM
U-251; [2]
  CC50: > 100 µM
